NTR1 ag = NTR1 (human) agonism | P30989 | NTR1-U2OS beta-arrestin-GFP spot imaging, agonist mode | activation, % at 20 µM | 330,000 compounds, 0.17% hits;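 active = activation at or above 40% of the spot to cytoplasm intensity ratio, with at least 20 cells analyzed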;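 note: 0% = DMSO without peptide and 100% = 100 nM NTR1 peptide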
MC4R antag cAMP = human MC4R antagonism in cAMP assay; P32245; MC4R-expressing cells, MTII-stimulated cAMP, LANCE TR-FRET; inhibition, % at 6.5 µM; 360,000 compounds, 0.48% hits; AID 540295;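 active = inhibition above its plate's cutoff, the mean of tested wells on that plate plus 3 SD, cut at about 29% in these data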;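 note: 0% = Melanotan II alone and 100% = Melanotan II plus saturating MCL0020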
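Material: U2OS-MC4R stable cell line | Reagent: Melanotan II challenge after compound preincubation | Doses: One concentration, 6.5 µM nominal | Incubation: 30-min compound preincubation, 1-h Melanotan II challenge, 1-h detection, room temperature | Signal: TR-FRET cAMP assay | Replicates: One well per compound, no replicates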
AI-2 QS mod = Vibrio harveyi AI-2 quorum sensing modulation. Vibrio harveyi JMH597 AI-2 luminescence/OD600 ratio, 9 h; stronger effect = lower value; strain lacks LuxN and CqsS sensors; 0 = neutral-control median. activity change, % at 7.5 µM. 300,000 compounds, 0.4% hits. AID 2094; in the data active = activity change below about -75%, passing the limit was not always enough;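 note: luminescence divided by OD600 gain over 9 h not by final OD600 alone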
MC4R ag barr = agonists of human melanocortin 4 receptor (MC4R) beta-arrestin; P32245; U2OS MC4R beta-arrestin complementation, luminescence; percent of melanotan II response, DMSO zero; activation, % at 8.9 µM; 360,000 compounds, 0.98% hits; AID 540308;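 active = activation above a per-plate cutoff, the mean activation of sample wells on that plate plus 3 SD, cut at about 8% in these data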
NTR1 ag confirm = confirmation of agonists of human NTR1 | AID 504550 | NTR1-U2OS beta-arrestin-GFP translocation imaging | 480 compounds, 38% hits | shares compounds with NTR1 ag | activation, % at 20 µM;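 active = mean activation at 20 µM of at least 40%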;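 note: 0% = DMSO without peptide and 100% = 100 nM NTR1 peptide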
cAMP nonselect = U2OS forskolin cAMP inhibition counter-screen; shares compounds with MC4R antag cAMP; parental U2OS, LANCE TR-FRET; inhibition, % at 6.5 µM; 1,600 compounds, 26% hits;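 active = mean inhibition over triplicates above the low-control well mean plus 3 SD, set per campaign, cut at about 13% in these data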;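 note: signal is single emission at 671 nm which falls as cellular cAMP rises; 0% = forskolin-stimulated wells and 100% = buffer without forskolin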
MC4R cAMP antag = human MC4R cAMP antagonism confirmation | 1,600 compounds, 27% hits | inhibition, % at 6.5 µM | MC4R-expressing cells, MTII-stimulated cAMP, TR-FRET | shares compounds with MC4R antag cAMP; in the data active = inhibition above about 29%;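 note: 0% = agonist stimulated wells alone and 100% = agonist stimulated wells plus saturating reference antagonist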
MC4R barr ag = human MC4R beta-arrestin agonism confirmation | U2OS MC4R beta-arrestin recruitment, luminescence; scaled DMSO 0%, Melanotan II 100% | 2,400 compounds, 31% hits | shares compounds with MC4R ag barr | AID 602192 | activation, % at 8.9 µM;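 active = mean activation across replicates above the hit cutoff set in the earlier primary screen, cut at about 8% in these data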
MOR-DOR barr ag = counter-screen for MC4R agonists: agonists of mu-delta opioid heterodimer | shares compounds with MC4R ag barr | U2OS PathHunter beta-arrestin, beta-gal luminescence; percent of deltorphin B response, DMSO zero | activation, % at 9.2 µM | 2,400 compounds, 5.8% hits | AID 602194;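 active = mean activation across replicates exceeds the hit threshold derived in the earlier primary screen, cut at about 18% in these data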;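 note: 100% = deltorphin B at 0.9 µM final and 0% = DMSO alone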
Target sequence (P35372 whole entry, looked up): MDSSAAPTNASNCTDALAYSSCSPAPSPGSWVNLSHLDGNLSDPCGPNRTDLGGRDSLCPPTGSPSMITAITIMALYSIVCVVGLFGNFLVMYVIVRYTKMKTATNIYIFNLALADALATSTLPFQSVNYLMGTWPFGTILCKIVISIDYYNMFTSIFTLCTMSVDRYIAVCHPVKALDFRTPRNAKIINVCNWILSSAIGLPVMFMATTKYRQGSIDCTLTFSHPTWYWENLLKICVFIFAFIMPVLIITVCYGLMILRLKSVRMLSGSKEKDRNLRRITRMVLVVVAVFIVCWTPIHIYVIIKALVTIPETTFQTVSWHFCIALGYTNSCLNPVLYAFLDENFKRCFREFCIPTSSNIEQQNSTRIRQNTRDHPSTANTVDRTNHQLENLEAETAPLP
Target sequence (P41143 whole entry, looked up): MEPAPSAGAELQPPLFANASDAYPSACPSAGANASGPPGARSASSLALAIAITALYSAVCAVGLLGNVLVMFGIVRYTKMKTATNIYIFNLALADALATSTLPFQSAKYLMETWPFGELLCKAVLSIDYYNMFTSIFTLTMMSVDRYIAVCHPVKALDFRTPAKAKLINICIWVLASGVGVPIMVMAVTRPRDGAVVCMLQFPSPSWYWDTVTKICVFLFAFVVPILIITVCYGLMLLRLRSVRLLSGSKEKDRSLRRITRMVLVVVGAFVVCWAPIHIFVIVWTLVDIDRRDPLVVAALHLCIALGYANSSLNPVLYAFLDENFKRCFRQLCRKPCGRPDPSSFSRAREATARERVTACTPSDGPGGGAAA
Numbers without * were called inactive. This is a sample that favours compounds with a hit; in the whole collection about 1.8% have one here.

Screening CC12CC[C@H]3[C@@H](CCC4(O)C[C@H](O)CCC34/C=N/NC(=O)c3ccccc3O)C1(O)CCC2C1=CC(=O)OC1 (stereo partly specified) returned NTR1 ag -0.5, MC4R antag cAMP 29.2*, AI-2 QS mod 9.6, MC4R ag barr 6.1, cAMP nonselect -4.9 and MC4R cAMP antag -3.9.
For O=C1NC(=O)N(c2ccccc2)C(=O)/C1=C/c1ccc(Sc2ccccc2)o1 the results were MC4R antag cAMP 29.3*, AI-2 QS mod 9.4, MC4R ag barr -2.4, cAMP nonselect 17.6* and MC4R cAMP antag 5.7.
CCOP(=O)(OCC)OCC was read as NTR1 ag -1.2, MC4R antag cAMP 6.2 and MC4R ag barr -0.5.
Screening COc1ccccc1N1C(=O)NC(=O)/C(=C\c2cnn(-c3ccccc3)c2)C1=O returned NTR1 ag 20.3, MC4R antag cAMP 30.1*, AI-2 QS mod 6.6, MC4R ag barr 2.3, cAMP nonselect 11.0 and MC4R cAMP antag 8.6.
NC(N)=N/N=C/c1cn(-c2ccccc2)nc1-c1cccs1 was read as NTR1 ag 2.6, MC4R antag cAMP -3.8, AI-2 QS mod -10.0, MC4R ag barr 11.9*, MC4R barr ag 18.8* and MOR-DOR barr ag 24.2*.
For O=C(NN=Cc1ccc(N(CCCl)CCCl)cc1)C(=O)c1c[nH]c2ccccc12 the results were MC4R antag cAMP 30.8*, MC4R ag barr 0.9, cAMP nonselect 2.4 and MC4R cAMP antag 26.5.
Nc1ncnc2c1ccn2[C@@H]1O[C@H](CO)[C@@H](O)[C@H]1O was read as NTR1 ag -0.8, MC4R antag cAMP 44.7*, AI-2 QS mod 16.5, MC4R ag barr 0.1, cAMP nonselect 93.6* and MC4R cAMP antag 78.5*.
For CC(=O)C1CCC2(O)C3CCC4=CC(=O)CCC4(C)C3CCC12C (stereo unspecified) the results were MC4R antag cAMP 1.5 and MC4R ag barr 2.2.
C[CH2][Hg][S]c1ccccc1C(=O)O was read as NTR1 ag 96.8*, MC4R antag cAMP 95.2*, MC4R ag barr -0.8, NTR1 ag confirm 95.3*, cAMP nonselect 40.0* and MC4R cAMP antag 91.4*.
Nc1cccc(SC2CC(=O)N(c3ccc(Cl)cc3C(=O)c3ccccc3)C2=O)c1 (stereo unspecified) was read as MC4R antag cAMP -5.2, MC4R ag barr 9.7*, MC4R barr ag 3.9 and MOR-DOR barr ag 8.7.
Screening Cc1ccccc1CN1Cc2cnnn2-c2ccccc2C1C#N (stereo unspecified) returned MC4R antag cAMP 37.1*, MC4R ag barr -0.8, cAMP nonselect 5.0 and MC4R cAMP antag 45.1*.
For COC1CC(OC2CCC3(C)C(CCC4C3CCC3(C)C(C5=CC(=O)OC5)C(OC(C)=O)CC43O)C2)OC(C)C1OC1OC(COC2OC(CO)C(O)C(O)C2O)C(O)C(O)C1O (stereo unspecified) the results were AI-2 QS mod 0.0.
Screening CC12CCC3C(CC=C4CC(O)CCC43C)C1C/C(=C\c1ccccc1F)C2=O (stereo unspecified) returned NTR1 ag 28.2, MC4R antag cAMP 6.6, AI-2 QS mod 18.9, MC4R ag barr 26.9*, MC4R barr ag 25.2* and MOR-DOR barr ag 4.0.
For C=C1C(C)C2C(Cc3ccccc3)NC(=O)C23OC(=O)/C=C/C(O)CCCC(C)C/C=C/C3C1O (stereo unspecified) the results were MC4R antag cAMP 35.6*, MC4R ag barr 0.3, cAMP nonselect 1.3 and MC4R cAMP antag -1.8.
Screening NC(=S)c1cn(C2OC(CO)C(O)C2O)c2ncnc(N)c12 (stereo unspecified) returned MC4R antag cAMP 31.1*, AI-2 QS mod 17.1, MC4R ag barr -2.2, cAMP nonselect 0.5 and MC4R cAMP antag 28.0.
`CCOP(=O)(CCP(=O)(OCC)OCC)OCC.C[CH2][Sn]([Cl])([Cl])[CH2]C` gave MC4R antag cAMP 69.9*, MC4R ag barr -1.6, cAMP nonselect 10.8 and MC4R cAMP antag 28.9*.
`COC(=O)C1=C(c2ccc(OC(F)(F)F)cc2)C[C@@H]2CC[C@H]1N2C(=O)NCCc1ccccc1` gave NTR1 ag 3.5, MC4R antag cAMP 16.5 and MC4R ag barr 0.3.
`COc1cc(C=C2C(=O)NC(=O)NC2=O)ccc1OCc1ccc([N+](=O)[O-])cc1` gave MC4R antag cAMP 17.6 and MC4R ag barr -2.0.
O=c1c2ccccc2nc(-c2cccs2)n1-c1ccccc1 was read as NTR1 ag 2.0, MC4R antag cAMP 0.3, AI-2 QS mod 28.1 and MC4R ag barr -2.3.
COc1cc2c(cc1OC)C13CCN4CC5=CCOC(CC(=O)O)C(C5CC41)C3N2 (stereo unspecified) was read as MC4R antag cAMP -3.0 and MC4R ag barr -0.9.
O=C1NC(=O)N(c2cccc(Cl)c2)C(=O)/C1=C\c1ccc(Sc2nc3ccccc3[nH]2)o1 was read as NTR1 ag -0.3, MC4R antag cAMP 24.2, AI-2 QS mod 3.3 and MC4R ag barr -1.9.
For CCOC(=O)C1(c2ccccc2)CCN(CCc2ccc(NC(=O)CCC(=O)O)cc2)CC1 the results were MC4R antag cAMP 1.0 and MC4R ag barr -0.7.
`COc1ccc(C(=O)N/N=C/C23CC[C@@H](O)CC2(O)CC[C@@H]2[C@@H]3CCC3(C)C(C4=CC(=O)OC4)CCC23O)cc1` (stereo partly specified) gave NTR1 ag -0.2, MC4R antag cAMP 2.2, AI-2 QS mod 13.4 and MC4R ag barr 6.0.
Screening COC(=O)C(O)(c1ccc(NC(=S)NC(=O)c2ccc(Cl)cc2Cl)c(C)c1)C(F)(F)F (stereo unspecified) returned NTR1 ag 14.9, MC4R antag cAMP -3.6, AI-2 QS mod 14.8 and MC4R ag barr -1.5.
`Clc1ccccc1C1=NCc2nncn2-c2sc(Br)cc21` gave NTR1 ag -0.8, MC4R antag cAMP 0.5, AI-2 QS mod 13.1 and MC4R ag barr -1.9.
C/C(=N\Nc1cccc2ccccc12)c1c(O)n(Cc2ccccc2)c(=O)[nH]c1=O was read as NTR1 ag 3.9, MC4R antag cAMP 28.5*, AI-2 QS mod 11.0, MC4R ag barr 0.0, cAMP nonselect -1.8 and MC4R cAMP antag -6.9.
N/C(=N\[N+](=O)[O-])N/N=C/c1ccc(O)cc1 was read as NTR1 ag -1.6, MC4R antag cAMP 0.5, AI-2 QS mod 5.8 and MC4R ag barr -1.3.
